Consider 22 compounds from ChEMBL document CHEMBL4414622, “Synthesis, Purification, and Selective β2-AR Agonist and Bronchodilatory Effects of Catecholic Tetrahydroisoquinolines from Portulaca oleracea” (J Nat Prod, 2019).

pEC50: −log10 of the molar value. Activity calls are given as the source filed them. The calls are words filed in the database; no cut-off is given here.

In assay [1] the target is Beta-2 adrenergic receptor (Homo sapiens) (UniProt P07550). In words: Agonist activity at human beta2 adrenergic receptor expressed in CHOK1 cells co-expressing Galpha15 assessed as increase in calcium influx by measuring fluorescence intensity at 100 uM by FLIPR assay relative to isoproterenol. Format: functional, cell-based. A digest of the protocol:
(§1)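 Stably transfected CHO-K1/Gα15 lines (ADRB1, ADRB2 or ADRA1B) grown in Ham's F12 with 10% FBS, Zeocin and Hygromycin B at 37 °C. Seeded 1.5 × 10⁴ cells/well, 18 h, then Calcium 4 dye 1 h at 37 °C and 15 min room temperature. Compound (100 μM) added at 21 s of a 120 s FLIPR Tetra read. Stocks were 100 mM in DMSO, diluted in HBSS/20 mM HEPES pH 7.4. n = 4.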

In assay [2] the target is Beta-1 adrenergic receptor (Homo sapiens) (UniProt P08588). In words: Agonist activity at human beta1 adrenergic receptor expressed in CHOK1 cells co-expressing Galpha15 assessed as increase in calcium influx by measuring fluorescence intensity at 100 uM by FLIPR assay relative to epinephrine. Format: functional, cell-based. In outline: as §1
Assay [3] has as its target T1, Alpha-1B adrenergic receptor (Homo sapiens) (UniProt P35368).
T1 sequence (whole entry): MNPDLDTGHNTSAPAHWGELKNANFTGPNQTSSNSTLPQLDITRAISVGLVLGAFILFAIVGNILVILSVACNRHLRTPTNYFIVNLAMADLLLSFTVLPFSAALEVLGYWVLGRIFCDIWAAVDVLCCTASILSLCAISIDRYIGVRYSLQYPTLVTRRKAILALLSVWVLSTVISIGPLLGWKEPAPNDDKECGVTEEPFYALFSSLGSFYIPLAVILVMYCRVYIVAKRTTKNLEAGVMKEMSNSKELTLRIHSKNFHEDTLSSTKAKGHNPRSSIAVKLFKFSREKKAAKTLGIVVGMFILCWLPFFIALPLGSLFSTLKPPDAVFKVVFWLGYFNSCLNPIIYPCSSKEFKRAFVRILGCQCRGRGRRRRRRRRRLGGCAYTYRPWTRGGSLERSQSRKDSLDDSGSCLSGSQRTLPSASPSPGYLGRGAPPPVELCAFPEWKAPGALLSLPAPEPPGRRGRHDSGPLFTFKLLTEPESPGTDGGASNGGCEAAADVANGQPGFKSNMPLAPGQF
In words: Agonist activity at human alpha1 beta adrenergic receptor expressed in CHOK1 cells co-expressing Galpha15 assessed as increase in calcium influx by measuring fluorescence intensity at 100 uM by FLIPR assay relative to epinephrine. Format: functional, cell-based. In outline:
as §1

Assay [4] addresses Beta-2 adrenergic receptor (Cavia porcellus, UniProt Q8K4Z4). In words: Agonist activity at beta2 adrenergic receptor in guinea pig tracheal smooth muscle assessed as inhibition of histamine-induced tracheal smooth muscle contraction by measuring spasmolysis in absence of beta adrenergic receptor antagonist propranolol.
Assay [5] concerns the target Beta-2 adrenergic receptor (Cavia porcellus) (UniProt Q8K4Z4). In words: Agonist activity at beta2 adrenergic receptor in guinea pig tracheal smooth muscle assessed as inhibition of histamine-induced tracheal smooth muscle contraction by measuring spasmolysis preincubated for 15 mins in presence of beta adrenergic receptor antagonist propranolol followed by histamine addition.

Chain of Beta-2 adrenergic receptor (Q8K4Z4 whole entry): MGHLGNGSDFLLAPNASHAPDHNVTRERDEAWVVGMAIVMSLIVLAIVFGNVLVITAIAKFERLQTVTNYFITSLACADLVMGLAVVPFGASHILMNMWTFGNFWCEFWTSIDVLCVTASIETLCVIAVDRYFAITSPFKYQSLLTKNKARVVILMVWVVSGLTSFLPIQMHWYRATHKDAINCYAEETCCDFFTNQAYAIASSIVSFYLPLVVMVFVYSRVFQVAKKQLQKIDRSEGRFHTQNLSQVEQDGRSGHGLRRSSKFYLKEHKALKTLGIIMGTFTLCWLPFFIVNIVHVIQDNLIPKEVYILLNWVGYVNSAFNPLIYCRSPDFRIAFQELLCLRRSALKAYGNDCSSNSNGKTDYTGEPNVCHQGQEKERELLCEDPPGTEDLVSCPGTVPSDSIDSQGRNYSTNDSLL
Chain of Beta-2 adrenergic receptor (Homo sapiens) (P07550 whole entry, looked up): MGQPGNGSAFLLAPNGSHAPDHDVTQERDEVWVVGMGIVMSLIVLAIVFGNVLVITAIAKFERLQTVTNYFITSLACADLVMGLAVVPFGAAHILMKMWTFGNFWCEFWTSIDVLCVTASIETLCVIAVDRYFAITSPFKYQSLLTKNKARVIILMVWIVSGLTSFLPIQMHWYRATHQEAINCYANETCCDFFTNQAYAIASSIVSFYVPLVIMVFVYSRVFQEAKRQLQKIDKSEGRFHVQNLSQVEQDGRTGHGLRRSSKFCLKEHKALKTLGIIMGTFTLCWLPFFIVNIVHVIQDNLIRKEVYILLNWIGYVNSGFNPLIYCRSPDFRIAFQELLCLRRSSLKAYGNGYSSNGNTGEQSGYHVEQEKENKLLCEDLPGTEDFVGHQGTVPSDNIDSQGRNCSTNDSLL
Chain of Beta-1 adrenergic receptor (Homo sapiens) (P08588 whole entry, looked up): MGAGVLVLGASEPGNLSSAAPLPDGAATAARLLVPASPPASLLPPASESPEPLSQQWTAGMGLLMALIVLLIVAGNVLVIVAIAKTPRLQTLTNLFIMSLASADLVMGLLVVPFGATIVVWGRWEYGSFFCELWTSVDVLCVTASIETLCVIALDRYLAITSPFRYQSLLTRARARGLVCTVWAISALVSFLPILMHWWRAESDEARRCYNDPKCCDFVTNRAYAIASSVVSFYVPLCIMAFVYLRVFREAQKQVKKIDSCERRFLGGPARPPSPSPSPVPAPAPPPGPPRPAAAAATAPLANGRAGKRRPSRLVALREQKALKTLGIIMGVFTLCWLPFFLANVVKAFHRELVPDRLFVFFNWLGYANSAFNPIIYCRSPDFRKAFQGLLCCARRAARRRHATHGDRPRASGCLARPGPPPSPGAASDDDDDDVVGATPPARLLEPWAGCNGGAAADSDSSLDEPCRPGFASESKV
Chain of Beta-2 adrenergic receptor (Cavia porcellus) (Q8K4Z4 whole entry, looked up): as the sequence (Q8K4Z4 whole entry) above

Turning to `Oc1ccc(C2NCCc3cc(O)c(O)cc32)cc1` (stereo unspecified), the outcome in assay [1] and in assay [2] was inactive. Further, in assay [3], the Activity came to 31.9%.
Consider `Oc1cc2c(cc1O)[C@@H](Cc1ccccc1)NCC2`, for which the Activity in assay [2] amounted to 80.3%; in assay [3], 6.1%.
With `CC1NCCc2cc(O)c(O)cc21` (stereo unspecified), the results for the Activity in assay [1], in assay [2] and in assay [3] were 2.91%, -11.4% and 22.1%, respectively.
For the compound `Oc1cc2c(cc1O)C(Cc1ccccc1)NCC2` (stereo unspecified), the pEC50 (commonly the EC50 on a negative log10 scale, so that one unit is a factor of ten) in assay [4] was 6.10. Also, the inhibition result in assay [5] is “Dose-dependent effect”. In addition, the Activity in assay [1] was 44.7%; in assay [2] it was 99.9%; in assay [3], 39.4%.
Take `CC1=NCCc2cc(O)c(O)cc21`: the values for the Activity in assay [2] and in assay [3] were -6.31% and 15.9%, respectively.
With `CC(C)CC1NCCc2cc(O)c(O)cc21` (stereo unspecified), the pEC50 in assay [4] was 5.55. In assay [5], the inhibition entry was “Dose-dependent effect”. Moreover, the Activity in assay [1] turned out to be 64.5%; in assay [3], 7.7%. Further, the outcome in assay [2] was inactive.
Regarding `Oc1cc2c(cc1O)C(c1cccc3ccccc13)NCC2` (stereo unspecified), the result in assay [1] and in assay [2] was inactive. For the same compound, the Activity in assay [3] is 43.8%.
As for `COc1ccc(C2NCCc3cc(O)c(O)cc32)cc1` (stereo unspecified), the outcome in assay [1] and in assay [2] was inactive. For the same compound, in assay [3], the Activity amounted to 18.5%.
Consider `OCc1ccc(C2=NCCc3cc(O)c(O)cc32)o1`, for which the results for the Activity in assay [2] and in assay [3] were -10.4% and 13.7%, respectively.
Take `COc1ccccc1C1NCCc2cc(O)c(O)cc21` (stereo unspecified): the outcome in assay [1] and in assay [2] was inactive. The Activity in assay [3] came to 36.3%.
As for `CC(C)C[C@H]1NCCc2cc(O)c(O)cc21`, in assay [2], the result was inactive. Besides, in assay [3], the Activity worked out at 20.5%.
Take `COc1cc(C2NCCc3cc(O)c(O)cc32)ccc1O` (stereo unspecified): the outcome in assay [1] and in assay [2] was inactive. The Activity in assay [3] stood at 11.8%.
Regarding `Oc1cc2c(cc1O)C(c1ccccc1)NCC2` (stereo unspecified), the outcome in assay [1] and in assay [2] was inactive. Besides, the Activity in assay [3] came out at 51.5%.
For the compound `CC(C)NCC(O)c1ccc(O)c(O)c1` (stereo unspecified) [ISOPROTERENOL], the pEC50 in assay [4] was 8.10.
Take `Oc1cc2c(cc1O)C(c1ccco1)=NCC2`: the Activity in assay [2] is 73.5%; in assay [3], 13.4%.
With `C[C@@H]1NCCc2cc(O)c(O)cc21`, the Activity is -9.5% in assay [2] and 19.2% in assay [3].
The matching figures for `Oc1cc2c(cc1O)CCN=C2`: -6.22% and 24.2%.
Regarding `Oc1cccc(C2NCCc3cc(O)c(O)cc32)c1` (stereo unspecified), the result in assay [1] and in assay [2] was inactive. Moreover, in assay [3], the Activity stood at 14.5%.
With `Oc1ccc(C2NCCc3cc(O)c(O)cc32)cc1O` (stereo unspecified), the result in assay [1] and in assay [2] was inactive. Moreover, the Activity in assay [3] was 16.6%.
On to `Oc1cc2c(cc1O)C(c1ccco1)NCC2` (stereo unspecified), for which the Activity in assay [1] was -9.23%; in assay [2] it was -35.3%; in assay [3], 15.6%.
For `COc1cc(C2NCCc3cc(O)c(O)cc32)cc(OC)c1OC` (stereo unspecified), the result in assay [1] and in assay [2] was inactive. For the same compound, the Activity in assay [3] was 20.5%.
In the case of `OCc1ccc(C2NCCc3cc(O)c(O)cc32)o1` (stereo unspecified), the values for the Activity in assay [1], in assay [2] and in assay [3] were -11.1%, -20.3% and 22.3%, respectively.
